≈ marks a conversion by molar mass, not a printed value.
Assays:
Klebsiella pneumoniae [1] = assay: Antibacterial activity against ampicillin-resistant and aminoglycosides-susceptible Klebsiella pneumoniae ATCC 13883 after 12 to 18 hrs; assay type: functional
Summary of the method: (§1)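 Broth microdilution MIC. Culture diluted with broth to an absorbance of 0.08–0.1 at 625 nm. 100 μL of this was diluted into 10 mL broth and dispensed into 96-well plates. Each well received 50 μL inoculum plus 50 μL of a 2-fold compound dilution series. Plates were incubated at 35°C for 12–18 h. MIC is the lowest concentration that inhibits growth, from at least three repeats.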

Enterococcus faecalis [2] = assay: Antibacterial activity against vancomycin-resistant Enterococcus faecalis ATCC 51299 expressing vanB, ant(6)-1, aac(6')-aph(2') resistant gene after 12 to 18 hrs; assay type: functional; summary of the method: as §1
Escherichia coli [3] = assay: Antibacterial activity against Escherichia coli TG1 pET28a plasmid encoded for APH(3')-3a after 12 to 18 hrs; assay type: functional
Summary of the method: (§2)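 Broth microdilution. Bacterial suspension adjusted with broth to absorbance 0.08–0.1 at 625 nm, diluted further in broth, and mixed in wells with 2-fold serial dilutions of compound. Plates incubated at 35°C for 12–18 h. MIC is the lowest concentration inhibiting growth; each determination repeated at least three times.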

Enterococcus faecalis [4] = assay: Antibacterial activity against vancomycin-susceptible and aminoglycosides-resistant Enterococcus faecalis ATCC 29212 after 12 to 18 hrs; assay type: functional; summary of the method: as §1
Enterococcus [5] = assay: Activity of Enterococcus APH(3')-3a
Enterococcus [6] = assay: Ratio of kcat to Km of Enterococcus APH(3')-3a
Staphylococcus aureus [7] = assay: Antibacterial activity against methicillin-resistant Staphylococcus aureus ATCC 33591 after 12 to 18 hrs; assay type: functional; summary of the method: as §1
Klebsiella pneumoniae [8] = assay: Antibacterial activity against multidrug-resistant Klebsiella pneumoniae ATCC 700603 isolate after 12 to 18 hrs; assay type: functional; summary of the method: as §1
Pseudomonas aeruginosa = assay: Antibacterial activity against aminoglycosides-resistant Pseudomonas aeruginosa ATCC 27853 expressing APH(3')-2b after 12 to 18 hrs; assay type: functional; summary of the method: as §1
Escherichia coli [9] = assay: Antibacterial activity against aminoglycoside-susceptible Escherichia coli ATCC 25922 after 12 to 18 hrs; assay type: functional; summary of the method: as §2
Escherichia coli [10] = assay: Antibacterial activity against Escherichia coli TG1 pTZ19U-3 plasmid encoded for APH(3')-1 after 12 to 18 hrs; assay type: functional; summary of the method: as §2
Staphylococcus aureus [11] = assay: Antibacterial activity against aminoglycoside-susceptible Staphylococcus aureus ATCC 25923 after 12 to 18 hrs; assay type: functional; summary of the method: as §2
Escherichia coli [12] = assay: Antibacterial activity against Escherichia coli TG1 pSF815 plasmid encoded for AAC(6')/APH(2') after 12 to 18 hrs; assay type: functional; summary of the method: as §2
Escherichia coli [13] = assay: Antibacterial activity against aminoglycoside-susceptible Escherichia coli TG1 after 12 to 18 hrs; assay type: functional; summary of the method: as §2

Compound | MIC (Klebsiella pneumoniae [1]) [µg/mL] | MIC (Enterococcus faecalis [2]) [µg/mL] | MIC (Escherichia coli [3]) [µg/mL] | MIC (Enterococcus faecalis [4]) [µg/mL] | Km (Enterococcus [5]) [µM] | Vmax (Enterococcus [5]) [µmol/min/mg] | kcat (Enterococcus [5]) [s⁻¹] | kcat/Km (Enterococcus [6]) [×10⁴ /M/s] | MIC (Staphylococcus aureus [7]) [µg/mL] | MIC (Klebsiella pneumoniae [8]) [µg/mL] | MIC (Pseudomonas aeruginosa) [µg/mL] | MIC (Escherichia coli [9]) [µg/mL] | MIC (Escherichia coli [10]) [µg/mL] | MIC (Staphylococcus aureus [11]) [µg/mL] | MIC (Escherichia coli [12]) [µg/mL] | MIC (Escherichia coli [13]) [µg/mL]
NCC[C@H](O)C(=O)N[C@@H]1C[C@H](N)[C@@H](O[C@H]2O[C@H](CN)[C@@H](O)[C@H](O)[C@H]2O)[C@H](O)[C@H]1O[C@H]1O[C@H](CO)[C@@H](O)[C@H](N)[C@H]1O [AMIKACIN] | 1 (≈ 1.71 µM) | ≥ 250 | 1 (≈ 1.71 µM) | 32 (≈ 54.6 µM) | 57.4 | 2.75 | 1.38 | 2.4 | 8 (≈ 13.7 µM) | 0.5 (≈ 0.854 µM) | 0.5 (≈ 0.854 µM) | – | – | – | – | –
NC[C@@H]1O[C@H](O[C@H]2[C@@H](O)[C@H](O[C@@H]3[C@@H](O)[C@H](N)C[C@H](N)[C@H]3O[C@H]3O[C@H](CN)[C@@H](O)[C@H](O)[C@H]3N)O[C@@H]2CNC(=O)[C@@H](N)CO)[C@H](N)[C@@H](O)[C@@H]1O | – | – | 32 (≈ 45.7 µM) | – | 42 | 1.01 | 0.51 | 1.2 | – | – | – | 8 (≈ 11.4 µM) | ≥ 2000 | 1 (≈ 1.43 µM) | 16 (≈ 22.8 µM) | 8 (≈ 11.4 µM)
CNCc1cn(C[C@H]2O[C@@H](O[C@@H]3[C@@H](O)[C@H](N)C[C@H](N)[C@H]3O[C@H]3O[C@H](CN)[C@@H](O)[C@H](O)[C@H]3N)[C@H](O)[C@@H]2O[C@H]2O[C@@H](CN)[C@@H](O)[C@H](O)[C@H]2N)nn1 | – | – | 125 (≈ 176 µM) | – | 100 | 0.72 | 0.36 | 0.36 | – | – | – | 8 (≈ 11.3 µM) | ≥ 2000 | 1 (≈ 1.41 µM) | 16 (≈ 22.6 µM) | 16 (≈ 22.6 µM)
CC(=O)NCC1CN(Cc2cn(C[C@H]3O[C@@H](O[C@@H]4[C@@H](O)[C@H](N)C[C@H](N)[C@H]4O[C@H]4O[C@H](CN)[C@@H](O)[C@H](O)[C@H]4N)[C@H](O)[C@@H]3O[C@H]3O[C@@H](CN)[C@@H](O)[C@H](O)[C@H]3N)nn2)C(=O)O1 (stereo partly drawn) | – | – | 125 (≈ 150 µM) | – | 160 | 0.41 | 0.21 | 0.13 | – | – | – | 32 (≈ 38.3 µM) | ≥ 2000 | 4 (≈ 4.79 µM) | 32 (≈ 38.3 µM) | 16 (≈ 19.1 µM)
NC[C@@H]1O[C@H](O[C@H]2[C@@H](O)[C@H](O[C@@H]3[C@@H](O)[C@H](N)C[C@H](N)[C@H]3O[C@H]3O[C@H](CN)[C@@H](O)[C@H](O)[C@H]3N)O[C@@H]2Cn2cc(CNC(=O)C3CCNCC3)nn2)[C@H](N)[C@@H](O)[C@@H]1O | – | – | 64 (≈ 79.4 µM) | – | 171 | 0.41 | 0.21 | 0.12 | – | – | – | 16 (≈ 19.9 µM) | ≥ 2000 | 4 (≈ 4.96 µM) | 32 (≈ 39.7 µM) | 16 (≈ 19.9 µM)
NCCCC[C@H](N)C(=O)NC[C@H]1O[C@@H](O[C@@H]2[C@@H](O)[C@H](N)C[C@H](N)[C@H]2O[C@H]2O[C@H](CN)[C@@H](O)[C@H](O)[C@H]2N)[C@H](O)[C@@H]1O[C@H]1O[C@@H](CN)[C@@H](O)[C@H](O)[C@H]1N | – | – | 32 (≈ 43.1 µM) | – | 78 | 0.79 | 0.4 | 0.51 | – | – | – | 16 (≈ 21.6 µM) | 125 (≈ 168 µM) | 2 (≈ 2.7 µM) | 32 (≈ 43.1 µM) | 16 (≈ 21.6 µM)
CN[C@H](CC(C)C)C(=O)N[C@H]1C(=O)N[C@@H](CC(N)=O)C(=O)N[C@H]2C(=O)N[C@H]3C(=O)N[C@H](C(=O)N[C@H](C(=O)O)c4cc(O)cc(O)c4-c4cc3ccc4O)[C@H](O)c3ccc(c(Cl)c3)Oc3cc2cc(c3O[C@@H]2O[C@H](CO)[C@@H](O)[C@H](O)[C@H]2O[C@H]2C[C@](C)(N)[C@H](O)[C@H](C)O2)Oc2ccc(cc2Cl)[C@H]1O [VANCOMYCIN] | – | 125 (≈ 86.3 µM) | – | – | – | – | – | – | – | – | – | – | – | – | – | –
NC[C@@H]1O[C@H](O[C@H]2[C@@H](O)[C@H](O[C@@H]3[C@@H](O)[C@H](N)C[C@H](N)[C@H]3O[C@H]3O[C@H](CN)[C@@H](O)[C@H](O)[C@H]3N)O[C@@H]2CNC(=O)CCC(=O)NC[C@H]2O[C@@H](O[C@@H]3[C@@H](O)[C@H](N)C[C@H](N)[C@H]3O[C@H]3O[C@H](CN)[C@@H](O)[C@H](O)[C@H]3N)[C@H](O)[C@@H]2O[C@H]2O[C@@H](CN)[C@@H](O)[C@H](O)[C@H]2N)[C@H](N)[C@@H](O)[C@@H]1O | – | – | 64 (≈ 48.9 µM) | – | > 500 | < 0.1 | < 0.05 | < 0.01 | – | – | – | 32 (≈ 24.4 µM) | 500 (≈ 382 µM) | 2 (≈ 1.53 µM) | 16 (≈ 12.2 µM) | 8 (≈ 6.11 µM)
NCc1cn(C[C@H]2O[C@@H](O[C@@H]3[C@@H](O)[C@H](N)C[C@H](N)[C@H]3O[C@H]3O[C@H](CN)[C@@H](O)[C@H](O)[C@H]3N)[C@H](O)[C@@H]2O[C@H]2O[C@@H](CN)[C@@H](O)[C@H](O)[C@H]2N)nn1 | – | – | 64 (≈ 92.1 µM) | – | 111 | 0.68 | 0.34 | 0.3 | – | – | – | 8 (≈ 11.5 µM) | 1000 (≈ 1440 µM) | 1 (≈ 1.44 µM) | 16 (≈ 23 µM) | 16 (≈ 23 µM)
NCCCC[C@@H](N)C(=O)NC[C@H]1O[C@@H](O[C@@H]2[C@@H](O)[C@H](N)C[C@H](N)[C@H]2O[C@H]2O[C@H](CN)[C@@H](O)[C@H](O)[C@H]2N)[C@H](O)[C@@H]1O[C@H]1O[C@@H](CN)[C@@H](O)[C@H](O)[C@H]1N | – | – | 64 (≈ 86.3 µM) | – | 75 | 0.7 | 0.35 | 0.47 | – | – | – | 32 (≈ 43.1 µM) | ≥ 2000 | 1 (≈ 1.35 µM) | 64 (≈ 86.3 µM) | 16 (≈ 21.6 µM)
NCC(=O)NCC(=O)NC[C@H]1O[C@@H](O[C@@H]2[C@@H](O)[C@H](N)C[C@H](N)[C@H]2O[C@H]2O[C@H](CN)[C@@H](O)[C@H](O)[C@H]2N)[C@H](O)[C@@H]1O[C@H]1O[C@@H](CN)[C@@H](O)[C@H](O)[C@H]1N | 4 (≈ 5.5 µM) | ≥ 250 | – | 64 (≈ 87.9 µM) | – | – | – | – | 32 (≈ 44 µM) | 8 (≈ 11 µM) | 16 (≈ 22 µM) | 16 (≈ 22 µM) | 125 (≈ 172 µM) | 2 (≈ 2.75 µM) | 16 (≈ 22 µM) | 16 (≈ 22 µM)
NC[C@@H]1O[C@H](O[C@H]2[C@@H](O)[C@H](O[C@@H]3[C@@H](O)[C@H](N)C[C@H](N)[C@H]3O[C@H]3O[C@H](CN)[C@@H](O)[C@H](O)[C@H]3N)O[C@@H]2CNC(=O)[C@H](N)CO)[C@H](N)[C@@H](O)[C@@H]1O | – | – | 64 (≈ 91.3 µM) | – | 57 | 0.93 | 0.47 | 0.82 | – | – | – | 8 (≈ 11.4 µM) | ≥ 2000 | 1 (≈ 1.43 µM) | 16 (≈ 22.8 µM) | 8 (≈ 11.4 µM)
GENTAMICIN | 1 | > 250 | – | 8 | – | – | – | – | 2 | 8 | – | – | – | – | – | –
CCCCCCc1cn(C[C@H]2O[C@@H](O[C@@H]3[C@@H](O)[C@H](N)C[C@H](N)[C@H]3O[C@H]3O[C@H](CN)[C@@H](O)[C@H](O)[C@H]3N)[C@H](O)[C@@H]2O[C@H]2O[C@@H](CN)[C@@H](O)[C@H](O)[C@H]2N)nn1 | – | – | 32 (≈ 42.7 µM) | – | 127 | 0.75 | 0.38 | 0.3 | – | – | – | 32 (≈ 42.7 µM) | 500 (≈ 667 µM) | 4 (≈ 5.33 µM) | 16 (≈ 21.3 µM) | 8 (≈ 10.7 µM)

From ChEMBL document CHEMBL1140232, “Surprising alteration of antibacterial activity of 5"-modified neomycin against resistant bacteria” (2008)
